A selection: hits, their analogues and other compounds. The true share with any hit is near 2.6%.
TNAP inh no acc: blocks human TNAP activity with no phosphate acceptor present; P05186; inhibition, % at 20 µM; purified TNAP, CDP-star luminescence, 30 min; AID 1012; actives 0.26% (n = 200,000);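 active = tissue-nonspecific alkaline phosphatase inhibition above about 50% at 20 µM in the single-dose screen, limit read from the data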
Target sequence (P05186 whole entry, looked up): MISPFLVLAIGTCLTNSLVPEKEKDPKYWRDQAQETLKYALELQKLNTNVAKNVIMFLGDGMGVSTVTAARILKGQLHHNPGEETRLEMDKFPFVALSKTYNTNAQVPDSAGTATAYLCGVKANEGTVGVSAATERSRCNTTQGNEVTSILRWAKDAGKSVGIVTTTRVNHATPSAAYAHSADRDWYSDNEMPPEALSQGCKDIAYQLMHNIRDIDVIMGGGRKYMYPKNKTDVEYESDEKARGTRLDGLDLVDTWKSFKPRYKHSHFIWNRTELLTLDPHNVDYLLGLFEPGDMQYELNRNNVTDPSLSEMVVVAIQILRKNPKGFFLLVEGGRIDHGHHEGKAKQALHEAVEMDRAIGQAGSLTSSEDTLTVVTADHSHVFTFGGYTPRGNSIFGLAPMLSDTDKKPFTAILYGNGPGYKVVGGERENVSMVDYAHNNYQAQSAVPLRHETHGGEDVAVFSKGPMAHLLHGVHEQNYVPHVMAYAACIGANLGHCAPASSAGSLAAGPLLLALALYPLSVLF
WT yeast gro inh: growth inhibition of WT yeast, mitochondrial fusion screen; mitochondrial fusion phenotypic screen, WT strain; inhibition, % at 10 µM; actives 2.1% (n = 190,000); in the data active = inhibition above about 58%; tested in S. cerevisiae
TNAP inh hiacc: TNAP (human) inhibition, high acceptor. P05186. purified TNAP, CDP-star luminescence, 1 M DEA. inhibition, % at 20 µM. actives 0.03% (n = 200,000). AID 1135;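 active = over 50% inhibition of tissue-nonspecific alkaline phosphatase at 20 µM in the single-dose screen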
Arbovirus inh: blocks arbovirus infection. arbovirus infection cell-based antiviral screen. inhibition, % at 10 µM. actives 0.37% (n = 200,000). AID 1251; in the data active = inhibition above about 30%
TNAP act hi DEA: TNAP (human) activation, high acceptor; P05186; purified TNAP, CDP-star luminescence, 1 M DEA, 30 min; active compounds read high; 0 = EDTA background, 1 = DMSO-only activity; activation factor at 20 µM; 200,000 tested, under 10 active; AID 1136;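 active = activation factor at least 2 at 20 µM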
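Measured by: Luminescent substrate turnover signal | Test system: Human TNAP | Input: TNAP 1/800 final | Dosing: 20 µM single point | Schedule: 30 min, room temperature | Controls: EDTA wells as negative control, DMSO wells as positive control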
Large screens that a line does not name were inactive.

COc1ccccc1NC(C)C(=O)N/N=C/c1ccccc1OCc1cccc(Br)c1 (stereo not given)	none
O=C(CCCc1cccs1)N1CCN(S(=O)(=O)c2ccccc2Br)CC1	none
COc1ccc(CNC(=S)Nc2cc(C)ccc2C)cc1	none
Cc1ccc(-c2cc(C(F)F)n3ncc(C(=O)N4CCN5CCCC5C4)c3n2)cc1 (stereo not given)	WT yeast gro inh 65.7
CCNC(=S)N/N=C/c1ccc(OCC(=O)Nc2ccc(C)cc2)cc1	none
c1ccc(-c2nc3ccccn3c2NC2CCCC2)nc1	WT yeast gro inh 68
Cn1c(NC(=O)c2ccc(Br)o2)cc(=O)n(C)c1=O	none
CNC[C@H](O)c1ccc(O)c(O)c1	TNAP inh no acc 78
COc1cc(OC)nc(Oc2ccccc2C(=O)Oc2ccc(C)cc2)n1	none
CCCc1cc(-c2n[nH]c(C)c2-c2ccc(C(=O)OCC)o2)c(O)cc1O	none
Cc1cccc(OCC(=O)Nc2nc3ccc([N+](=O)[O-])cc3s2)c1C	WT yeast gro inh 65
CCOC(=O)c1c(-c2ccc(C)cc2)csc1NC(=O)C1CC=CCC1C(=O)O (stereo not given)	Arbovirus inh 35
CCOc1ccc(-c2nnc(-c3snc(-c4ccc(F)cc4)c3N=CN(C)C)o2)cc1	none
FC(F)(F)c1cccc(Oc2ccc3c(C(F)(F)F)cc(C(F)(F)F)nc3n2)c1	Arbovirus inh 51
COc1ccc(NC(=S)Nc2ccc(C)c(S(=O)(=O)N3CCCCC3)c2)cc1	none
CCCC(=O)NC(Nc1cccc(C(F)(F)F)c1)C(Cl)(Cl)Cl (stereo not given)	none
Cc1cc(C)cc(OCC(=O)OCC(=O)Nc2c(C)n(C)n(-c3ccccc3)c2=O)c1	none
Cn1c(SCC(=O)N/N=C/C=C/c2ccco2)nc2ccccc21	none
O=[N+]([O-])c1ccc(N/N=C/c2c[nH]c3ccccc23)cc1	WT yeast gro inh 87
CCOC(=O)c1c(NC(=O)C2CCN(S(=O)(=O)c3cccs3)CC2)sc(C)c1C	WT yeast gro inh 75
COc1ccc(NC(=S)Nc2cc(-c3ccccc3)[nH]n2)cc1Cl	WT yeast gro inh 66
O=C(C1=C[C@@H](c2ccccc2)C[C@@H](OCc2ccc(CO)cc2)O1)N1CCN(Cc2ccc3c(c2)OCO3)CC1	none
Cc1cccn2c(=O)c(C=NCc3ccco3)c(Nc3ccc(SC(F)F)cc3)nc12	WT yeast gro inh 83.3
N#CC1=C(N)NC(=S)C(C(N)=O)C1c1ccc([N+](=O)[O-])cc1 (stereo not given)	none
O=C(Nc1sc2c(c1C(=O)O)CCCCC2)c1ccccc1	Arbovirus inh 69
O=C(NC(=S)N(CC1CCC1)CC1CCCO1)c1cccc([N+](=O)[O-])c1 (stereo not given)	none
O=C(Nc1cc(Cl)ccc1Oc1ccccc1)c1ccc(F)cc1	WT yeast gro inh 66
Cc1ccc(NC(=O)CSc2nc(=O)cc(N)n2CCc2ccccc2)cc1	none
Cc1ccc(NC(=S)Nc2ccc(C(C)C)cc2)cc1S(=O)(=O)N1CCCCCC1	WT yeast gro inh 66
C=CCNC(=S)N(C1CCCCC1)C1CCCCC1	WT yeast gro inh 72
CC(C)=CCc1c2c(c3occ(-c4ccc(O)cc4)c(=O)c3c1O)C=CC(C)(C)O2	none
CCOC(=O)C1(Cc2cccc(OC)c2)CCN(Cc2ccccc2OC)CC1	none
O=C(NCC1CCCO1)C1CCC(=O)N1Cc1ccccc1Cl (stereo not given)	WT yeast gro inh 91
CN(C)CCCN(C(=O)COc1ccc(Cl)cc1)c1nc2c(F)cccc2s1	none
COc1cc2c(cc1NC(=O)C(C)NCc1ccccc1)oc1ccccc12 (stereo not given)	WT yeast gro inh 68
CC(=O)N1N=C(c2ccc(C)cc2)OC1c1ccc(Br)cc1 (stereo not given)	WT yeast gro inh 63
Cc1ccc(-c2cc(-c3n[nH]c(=S)n3C)c3ccccc3n2)cc1	WT yeast gro inh 70
COc1ccccc1-c1cc(C(F)(F)F)nc(NCc2cccs2)n1	WT yeast gro inh 65
O=C(Cc1cccs1)N1CCN(c2nc(-c3ccc(Cl)cc3)cs2)CC1	WT yeast gro inh 59.3
C=CCNC(=O)c1onc(CSc2ccccc2)c1C(=O)O	none
N#Cc1c(NC(=O)CSc2nnc(-c3ccccc3)o2)sc2c1CCCC2	TNAP inh hiacc 62.9, Arbovirus inh 31.7
Cc1ccc(S(=O)(=O)c2c(C)nn(C(C)(C)C)c2OC(=O)C2CCCC2)cc1	WT yeast gro inh 71.7
NC(=O)c1ccc(NC(=O)CCCN2C(=O)c3ccccc3C2=O)cc1	WT yeast gro inh 63
O=C1CCCC(=O)C1=C1SCCCS1	none
N#C/C(=N\Nc1cccc([N+](=O)[O-])c1)C(=O)c1ccc(Br)cc1	WT yeast gro inh 67.1
COc1cccc(NC(=O)CSC(N)=O)c1	none
C1CC(CN2CCOCC2)CN(Cc2nc(CC3CC3)no2)C1 (stereo not given)	none
CC(=O)NCCn1c(SCc2ccccc2F)nc2ccccc2c1=O	none
CSCC[C@H](NC(=O)c1cccc([N+](=O)[O-])c1C)c1nc2ccccc2[nH]1	none
Cc1c(CCOC(=O)CC23CC4CC(CC(C4)C2)C3)sc[n+]1Cc1ccccc1	none
O=C(O)c1c(NC(=O)c2cccc3ccccc23)sc2c1CCC2	Arbovirus inh 55
Cc1ccccc1OCC(=O)Nc1ccccc1N1CCC(C)CC1	WT yeast gro inh 65
N#Cc1c(NC(NC(=O)c2ccco2)C(=O)c2ccccc2)sc2c1CCCC2 (stereo not given)	WT yeast gro inh 62
CC(C)(C)NC(=S)Nc1ccc(Nc2ccccc2)cc1	WT yeast gro inh 73
Cc1cccc(NC(=O)NC(C)CCc2ccccc2)c1 (stereo not given)	none
CC1CN(c2ccccc2)NC1=O (stereo not given)	none
Cc1cc(C)c2sc(N(CCCN(C)C)C(=O)COc3ccc(Cl)cc3)nc2c1	WT yeast gro inh 89
COc1ccc(CC(=O)Nc2nnc(SCC(=O)NCc3ccco3)s2)cc1OC	none
Cc1cccc2sc(N(CCCN(C)C)C(=O)COc3ccc(Cl)cc3)nc12	WT yeast gro inh 90
Clc1ccc(-c2nc3cnccn3c2Nc2ccc3c(c2)OCO3)cc1	none
COc1cc(C(=O)Nc2ccc(NC(C)=O)cc2)ccc1OCc1ccccc1	none
CN(C)S(=O)(=O)N1CCC(Cc2ccccc2)CC1	none
O=C(N/N=C/c1cccc(OC(=O)c2ccco2)c1)c1ccc(F)cc1	none
COCC(=O)Nc1nc2n(n1)C(c1ccc(OC)cc1)CC(c1ccc(OC)cc1)N2 (stereo not given)	none
CCCCNc1cnn(-c2ccccc2)c(=O)c1Cl	none
CN(c1ccccc1)S(=O)(=O)c1ccc(NC(=S)NC(=O)C2CC2)cc1	WT yeast gro inh 67.6
Fc1ccc(Nc2nc(-c3ccncc3)cs2)cc1	none
CC(C)(C)c1ccc(OCCCNCc2ccccc2)cc1	WT yeast gro inh 87.0

Screening data: PubChem, several laboratories
